From ChEMBL document CHEMBL1150426, “New C5-alkylated indolobenzazepinones acting as inhibitors of tubulin polymerization: cytotoxic and antitumor activities” (J Med Chem, 2008)
Calls of active or inactive are those of the source. No cut-off for these calls is given here.

Experiments:
[1] = tested on: KB; test: Cytotoxicity against human KB cells after 72 hrs; type: functional, cell-based
Procedure, shortened: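 KB cells in EMEM (4.5 g/L glucose, 10% FCS, 1% glutamine) seeded 5 × 10³/well, dosed after 24 h with compound in DMSO (<0.1%). 72 h exposure, then resazurin 2 h; fluorescence ex 560/em 590 nm. IC50 = 50% fluorescence decrease versus untreated; triplicate.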

[2] = tested on: MDA-MB-231; test: Cell cycle arrest in human MDA-MB-231 cells assessed as accumulation at G2/M phase at 0.1 uM after 24 hrs by flow cytometry
[3] = tested on: K562; test: Cell cycle arrest in human K562 cells assessed as accumulation at S phase at 0.05 uM after 24 hrs by flow cytometry; type: functional
Procedure, shortened: (§1)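 Exponentially growing K562 cells exposed to compound or DMSO for 6, 16 or 24 h; cell-cycle phase distribution determined by flow cytometry; data representative of three independent experiments.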

[4] = tested on: K562; test: Cell cycle arrest in human K562 cells assessed as accumulation at S phase at 1 uM after 24 hrs by flow cytometry; type: functional; procedure, shortened: as §1
[5] = tested on: K562; test: Cell cycle arrest in human K562 cells assessed as accumulation at S phase at 1 uM after 16 hrs by flow cytometry; type: functional; procedure, shortened: as §1
[6] = tested on: K562; test: Cell cycle arrest in human K562 cells assessed as accumulation at G0/G1 phase at 0.5 uM after 6 hrs by flow cytometry; type: functional; procedure, shortened: as §1
[7] = tested on: MDA-MB-231; test: Antiproliferative activity against human MDA-MB-231 cells after 72 hrs; type: functional, cell-based; conditions: MDA-MB-231, 72 h
Procedure, shortened: (§2)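 Cells were seeded at 5 × 10³ per well and cultured for 24 h. Test compound in DMSO (under 0.1%) was then added for 72 h. Resazurin was added for 2 h, and fluorescence was read at ex 560 nm / em 590 nm. IC50 was taken as the concentration giving a 50% fall in fluorescence versus untreated cells. Runs were done in triplicate.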

[8] = tested on: HCT-116; test: Antiproliferative activity against human HCT116 cells after 72 hrs; type: functional, cell-based; conditions: HCT-116, 72 h; procedure, shortened: as §2
[9] = tested on: K562; test: Cell cycle arrest in human K562 cells assessed as accumulation at S phase at 0.5 uM after 6 hrs by flow cytometry; type: functional; procedure, shortened: as §1
[10] = tested on: K562; test: Cell cycle arrest in human K562 cells assessed as accumulation at S phase at 1 uM after 6 hrs by flow cytometry; type: functional; procedure, shortened: as §1
[11] = tested on: MCF7; test: Cell cycle arrest in human MCF7 cells assessed as accumulation at G2/M phase at 0.05 uM after 24 hrs by flow cytometry
[12] = tested on: HT-29; test: Antiproliferative activity against human HT29 cells after 72 hrs; type: functional, cell-based; conditions: HT-29, 72 h; procedure, shortened: as §2
[13] = tested on: K562; test: Antiproliferative activity against human K562 cells after 72 hrs; type: functional, cell-based; conditions: K562, 72 h; procedure, shortened: as §2
[14] = tested on: MCF7; test: Cell cycle arrest in human MCF7 cells assessed as accumulation at G2/M phase at 0.1 uM after 24 hrs by flow cytometry
[15] = tested on: K562; test: Induction of apoptosis in human K562 cells assessed as activation of caspase 7 at 0.01 to 1 uM after 24 hrs by microtitre plate fluorimeter; type: functional, cell-based
Procedure, shortened: (§3)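 Cells seeded 5 × 10⁴/well, then after 24 h given compound at 1, 0.1 or 0.01 µM, or 0.1% DMSO as negative control, for 24 h. Caspase-3/7 substrate in homogeneous assay buffer added; fluorescence read at 527 nm after 1 h.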

[16] = tested on: B16-F10; test: Antiproliferative activity against mouse B16F10 cells after 72 hrs; type: functional, cell-based; conditions: B16-F10, 72 h; procedure, shortened: as §2
[17] = tested on: K562; test: Cell cycle arrest in human K562 cells assessed as accumulation at G0/G1 phase at 0.05 uM after 6 hrs by flow cytometry; type: functional; procedure, shortened: as §1
[18] = tested on: L1210; test: Antiproliferative activity against mouse L1210 cells after 72 hrs; type: functional, cell-based; conditions: L1210, 72 h; procedure, shortened: as §2
[19] = tested on: K562; test: Cell cycle arrest in human K562 cells assessed as accumulation at S phase at 0.5 uM after 16 hrs by flow cytometry; type: functional; procedure, shortened: as §1
[20] = tested on: K562; test: Cell cycle arrest in human K562 cells assessed as accumulation at G0/G1 phase at 1 uM after 24 hrs by flow cytometry; type: functional; procedure, shortened: as §1
[21] = tested on: K562; test: Cell cycle arrest in human K562 cells assessed as accumulation at G0/G1 phase at 1 uM after 6 hrs by flow cytometry; type: functional; procedure, shortened: as §1
[22] = tested on: MDA-MB-231; test: Induction of apoptosis in human MDA-MB-231 cells assessed as activation of caspase 7 at 0.01 to 1 uM after 24 hrs by microtitre plate fluorimeter; type: functional, cell-based; procedure, shortened: as §3
[23] = tested on: MCF7; test: Antiproliferative activity against human MCF7 cells after 72 hrs; type: functional, cell-based; conditions: MCF7, 72 h; procedure, shortened: as §2
[24] = tested on: K562; test: Cell cycle arrest in human K562 cells assessed as accumulation at S phase at 0.05 uM after 16 hrs by flow cytometry; type: functional; procedure, shortened: as §1
[25] = tested on: K562; test: Cell cycle arrest in human K562 cells assessed as accumulation at G0/G1 phase at 0.05 uM after 16 hrs by flow cytometry; type: functional; procedure, shortened: as §1
[26] = tested on: K562; test: Cell cycle arrest in human K562 cells assessed as accumulation at G2/M phase at 0.5 uM after 16 hrs by flow cytometry; type: functional; procedure, shortened: as §1
[27] = tested on: MDA-MB-231; test: Effect on cell morphology in human MDA-MB-231 cells assessed as change in cell size and shape at 0.050 uM after 24 hrs; type: functional, cell-based
Procedure, shortened: (§4)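 MDA-MB231 cells on chamber slides treated 24 h at 50 nM, fixed in 3.7% formaldehyde, permeabilized with 0.1% Triton X-100. Stained for β-tubulin (Alexa 488 secondary), actin (Alexa 546 phalloidin) and nuclei (Hoechst 33342); imaged by fluorescence microscopy at 60× and 100×.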

[28] = tested on: K562; test: Cell cycle arrest in human K562 cells assessed as accumulation at G2/M phase at 0.5 uM after 24 hrs by flow cytometry; type: functional; procedure, shortened: as §1
[29] = tested on: K562; test: Cell cycle arrest in human K562 cells assessed as accumulation at G2/M phase at 0.05 uM after 6 hrs by flow cytometry; type: functional; procedure, shortened: as §1
[30] = tested on: A549; test: Antiproliferative activity against human A549 cells after 72 hrs; type: functional, cell-based; conditions: A549, 72 h; procedure, shortened: as §2
[31] = tested on: K562; test: Cell cycle arrest in human K562 cells assessed as accumulation at G2/M phase at 1 uM after 6 hrs by flow cytometry; type: functional; procedure, shortened: as §1
[32] = tested on: K562; test: Cell cycle arrest in human K562 cells assessed as accumulation at G2/M phase at 0.05 uM after 16 hrs by flow cytometry; type: functional; procedure, shortened: as §1
[33] = tested on: K562; test: Cell cycle arrest in human K562 cells assessed as accumulation at G0/G1 phase at 0.5 uM after 16 hrs by flow cytometry; type: functional; procedure, shortened: as §1
[34] = tested on: K562; test: Cell cycle arrest in human K562 cells assessed as accumulation at G2/M phase at 0.05 uM after 24 hrs by flow cytometry; type: functional; procedure, shortened: as §1
[35] = Antitumor activity against human U87 tumor transplanted in chick chorio-allantoic membrane assessed as reduction of tumor volume at 10 uM after 4 days; type: functional, U-87MG ATCC; set-up: scale not given: the % may be the effect or the level left
Procedure, shortened: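 U87 glioma cells (5 × 10⁶ in 20 µL medium) grafted on chick CAM on embryonic day 10; size-matched tumors grouped on day 2. 20 µL drug at 10 µM applied locally once daily, days 3–6 of tumor growth; controls got solvent. Volume V = 4/3πr³ from length and width, six tumors per group.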

[36] = tested on: MDA-MB-231; test: Effect on cell morphology in human MDA-MB-231 cells assessed as change in cellular mass at 0.050 uM after 24 hrs; type: functional, cell-based; procedure, shortened: as §4
[37] = tested on: K562; test: Cell cycle arrest in human K562 cells assessed as accumulation at G2/M phase at 0.5 uM after 6 hrs by flow cytometry; type: functional; procedure, shortened: as §1
[38] = tested on: HCT-116; test: Induction of apoptosis in human HCT116 cells assessed as activation of caspase 7 at 0.01 to 1 uM after 24 hrs by microtitre plate fluorimeter; type: functional, cell-based; procedure, shortened: as §3
[39] = tested on: MDA-MB-231; test: Induction of apoptosis in human MDA-MB-231 cells assessed as activation of caspase 3 at 0.01 to 1 uM after 24 hrs by microtitre plate fluorimeter; type: functional, cell-based; procedure, shortened: as §3
[40] = tested on: K562; test: Cell cycle arrest in human K562 cells assessed as accumulation at G0/G1 phase at 0.05 uM after 24 hrs by flow cytometry; type: functional; procedure, shortened: as §1
[41] = tested on: K562; test: Cell cycle arrest in human K562 cells assessed as accumulation at G2/M phase at 1 uM after 24 hrs by flow cytometry; type: functional; conditions: in the assay text read “at 0.1 uM” for “at 1 uM”; procedure, shortened: as §1
[42] = tested on: MDA-MB-231; test: Cell cycle arrest in human MDA-MB-231 cells assessed as accumulation at G2/M phase at 0.05 uM after 24 hrs by flow cytometry
[43] = tested on: K562; test: Induction of apoptosis in human K562 cells assessed as activation of caspase 3 at 0.01 to 1 uM after 24 hrs by microtitre plate fluorimeter; type: functional, cell-based; procedure, shortened: as §3
[44] = tested on: K562; test: Cell cycle arrest in human K562 cells assessed as accumulation at G0/G1 phase at 0.5 uM after 24 hrs by flow cytometry; type: functional; procedure, shortened: as §1
[45] = tested on: K562; test: Cell cycle arrest in human K562 cells assessed as accumulation at S phase at 0.05 uM after 6 hrs by flow cytometry; type: functional; procedure, shortened: as §1
[46] = tested on: K562; test: Cell cycle arrest in human K562 cells assessed as accumulation at G2/M phase at 1 uM after 16 hrs by flow cytometry; type: functional; procedure, shortened: as §1
[47] = tested on: MDA-MB-435; test: Antiproliferative activity against human MDA-MB-435 cells after 72 hrs; type: functional, cell-based; conditions: MDA-MB-435, 72 h; procedure, shortened: as §2
[48] = tested on: HCT-116; test: Induction of apoptosis in human HCT116 cells assessed as activation of caspase 3 at 0.01 to 1 uM after 24 hrs by microtitre plate fluorimeter; type: functional, cell-based; procedure, shortened: as §3
[49] = tested on: K562; test: Cell cycle arrest in human K562 cells assessed as accumulation at G0/G1 phase at 1 uM after 16 hrs by flow cytometry; type: functional; procedure, shortened: as §1
[50] = Inhibition of sheep brain tubulin polymerization; set-up: species or system Ovis aries
Procedure, shortened: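 Sheep brain tubulin (about 2–3 mg/mL), purified by two assembly–disassembly cycles, in 0.1 M MES, 0.5 mM MgCl₂, 1 mM EGTA, 1 mM GTP, pH 6.6. Assembly followed by turbidity at 350 nm, 37 °C.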

[51] = tested on: K562; test: Cell cycle arrest in human K562 cells assessed as accumulation at S phase at 0.5 uM after 24 hrs by flow cytometry; type: functional; procedure, shortened: as §1

## C[C@H]1NC(=O)c2[nH]c3ccccc3c2-c2ccccc21
[1]
  IC50: 340 nM

## CC[C@@H]1NC(=O)c2[nH]c3ccccc3c2-c2ccccc21
[2]
  Activity: 100%
[3]
  Activity: 49.1%
[4]
  Activity: 69.5%
[5]
  Activity: 52.8%
[6]
  Activity: 0.2%
[7]
  IC50: 30 nM
[8]
  IC50: 42 nM
[9]
  Activity: 67.8%
[10]
  Activity: 91.1%
[11]
  Activity: 65.6%
[12]
  IC50: 42 nM
[13]
  IC50: 70 nM
[14]
  Activity: 62.6%
[15]
  Activity: Active
[16]
  IC50: 68 nM
[17]
  Activity: 0.3%
[18]
  IC50: 34 nM
[19]
  Activity: 47.3%
[20]
  Activity: 7.6%
[21]
  Activity: 0.2%
[22]
  Activity: Active
[23]
  IC50: 40 nM
[24]
  Activity: 97.6%
[25]
  Activity: 1%
[26]
  Activity: 51.5%
[27]
  Activity: Active
[28]
  Activity: 44.7%
[29]
  Activity: 4.9%
[30]
  IC50: 50 nM
[31]
  Activity: 8.1%
[32]
  Activity: 1.1%
[33]
  Activity: 0.6%
[34]
  Activity: 24.9%
[1]
  IC50: 37 nM
[35]
  Activity: 76%
[36]
  Activity: Active
[37]
  Activity: 32%
[38]
  Activity: Active
[39]
  Activity: Active
[40]
  Activity: 14.6%
[41]
  Activity: 20.3%
[42]
  Activity: 44.5%
[43]
  Activity: Active
[44]
  Activity: 1.2%
[45]
  Activity: 94.3%
[46]
  Activity: 43.4%
[47]
  IC50: 70 nM
[48]
  Activity: Active
[49]
  Activity: 2.4%
[50]
  IC50: 1900 nM
[51]
  Activity: 53.4%

## CCCCC1NC(=O)c2[nH]c3ccccc3c2-c2ccccc21 (racemic)
[1]
  IC50: 35 nM
[50]
  IC50: 1000 nM

## CC(C)C1NC(=O)c2[nH]c3ccccc3c2-c2ccccc21 (racemic)
[1]
  IC50: 280 nM
[50]
  IC50: 1700 nM
